Measured values: ChEMBL document CHEMBL1799956, “Convergent synthesis and biological evaluation of 2-amino-4-(3',4',5'-trimethoxyphenyl)-5-aryl thiazoles as microtubule targeting agents” (J Med Chem, 2011)

Legend:
[1] = system: A549; test: Antiproliferative activity against human A549 cells assessed as growth inhibition after 72 hrs by MTT assay; assay type: functional, cell-based; settings: A549, 72 h
[2] = system: HeLa; test: Antiproliferative activity against human HeLa cells assessed as growth inhibition after 72 hrs by MTT assay; assay type: functional, cell-based
[3] = system: HL-60; test: Antiproliferative activity against human HL60 cells assessed as growth inhibition after 72 hrs by MTT assay; assay type: functional, cell-based; settings: HL-60, 72 h
[4] = system: Jurkat; test: Antiproliferative activity against human Jurkat cells assessed as growth inhibition after 72 hrs by MTT assay; assay type: functional, cell-based
[5] = system: K562; test: Antiproliferative activity against human K562 cells assessed as growth inhibition after 72 hrs by MTT assay; assay type: functional, cell-based; settings: K562, 72 h
[6] = system: MCF7; test: Antiproliferative activity against human MCF7 cells assessed as growth inhibition after 72 hrs by MTT assay; assay type: functional, cell-based; settings: MCF7, 72 h
[7] = system: HT-29; test: Antiproliferative activity against human HT-29 cells assessed as growth inhibition after 72 hrs by MTT assay; assay type: functional, cell-based; settings: HT-29, 72 h
[8] = Inhibition of bovine brain tubulin polymerization after 20 mins by turbidimetric analysis; parameters: species or system Bos taurus
In short: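 Purified tubulin at 10 μM was used for the assembly (polymerization) inhibition assay. IC50 is the concentration inhibiting assembly.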

[9] = species on record: Bos taurus; test: Displacement of [3H]colchicine from bovine brain tubulin at 5 uM
In short: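 [3H]colchicine binding inhibition with tubulin at 1 μM, [3H]colchicine at 5 μM and test compound at 5 μM.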

[10] = Antiproliferative activity against human taxol-resistant A549-T12 cells assessed as growth inhibition after 72 hrs by MTT assay; assay type: functional, cell-based; settings: A549, 72 h
[11] = system: A549; test: Fold resistance, ratio of IC50 for human taxol-resistant A549-T12 cells to IC50 for human A549 cells; assay type: functional
[12] = system: LoVo; test: Antiproliferative activity against human LoVo cells assessed as growth inhibition after 72 hrs by MTT assay; assay type: functional, cell-based
[13] = system: LoVo; test: Antiproliferative activity against human doxorubicin-resistant LoVo cells overexpressing P-gp assessed as growth inhibition after 72 hrs by MTT assay; assay type: functional, cell-based
[14] = system: CCRF-CEM; test: Antiproliferative activity against human CEM cells assessed as growth inhibition after 72 hrs by MTT assay; assay type: functional, cell-based
[15] = Antiproliferative activity against human vinblastine-resistant CEM/VBL100 cells overexpressing P-gp assessed as growth inhibition after 72 hrs by MTT assay; assay type: functional, cell-based; settings: CEM/VBL100, 72 h
[16] = system: LoVo; test: Fold resistance, ratio of IC50 for human doxorubicin-resistant LoVo cells overexpressing P-gp to IC50 for human LoVo cells; assay type: functional
In short: (§1)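 Fold resistance taken as the ratio of IC50 in the resistant line to IC50 in the parental line, each IC50 from dose-response curves of at least three independent experiments.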

[17] = system: CCRF-CEM; test: Fold resistance, ratio of IC50 for human vinblastine-resistant CEM/VBL100 cells overexpressing P-gp to IC50 for human CEM cells; assay type: functional; in short: as §1
[18] = species on record: Bos taurus; test: Ratio of combretastatin A-4 IC50 to compound IC50 for bovine brain tubulin

Structure (SMILES) | IC50 [1] [nM] | IC50 [2] [nM] | IC50 [3] [nM] | IC50 [4] [nM] | IC50 [5] [nM] | IC50 [6] [nM] | IC50 [7] [nM] | IC50 [8] [nM] | inhibition [9] [%] | IC50 [10] [nM] | Ratio IC50 [11] | IC50 [12] [nM] | IC50 [13] [nM] | IC50 [14] [nM] | IC50 [15] [nM] | Ratio IC50 [16] | Ratio IC50 [17] | Ratio IC50 [18]
COc1ccc(-c2sc(N)nc2-c2cc(OC)c(OC)c(OC)c2)cc1Cl | 37.7 | 1.6 | 2.8 | 2.9 | 36.1 | 27.3 | 12.8 | 880 | 77 |  |  |  |  |  |  |  |  | 
CC(=O)O[C@H]1C(=O)[C@@]2(C)[C@H]([C@H](OC(=O)c3ccccc3)[C@]3(O)C[C@H](OC(=O)[C@H](O)[C@@H](NC(=O)c4ccccc4)c4ccccc4)C(C)=C1C3(C)C)[C@]1(OC(C)=O)CO[C@@H]1C[C@@H]2O [PACLITAXEL] | 7.2 |  |  |  |  |  |  |  |  | 75.2 | 10.4 |  |  |  |  |  |  | 
COc1cc(-c2nc(N)sc2-c2cccc3ccccc23)cc(OC)c1OC | 6320 | 3860 | 8660 | 4690 | 9030 | > 10000 | > 10000 |  |  |  |  |  |  |  |  |  |  | 
COc1ccc(-c2sc(N)nc2-c2cc(OC)c(OC)c(OC)c2)cc1C | 305 | 2.6 | 4 | 21.5 | 67.6 | 58.7 | 24 | 1100 | 72 |  |  |  |  |  |  |  |  | 
CCOc1ccc(-c2sc(N)nc2-c2cc(OC)c(OC)c(OC)c2)cc1Cl | 11.2 | 0.91 | 0.27 | 0.06 | 8.8 | 14.1 | 15.6 | 890 | 87 | 8.5 | 0.8 | 2 | 1.7 | 1.4 | 0.7 | 0.9 | 0.5 | 
COc1cc(-c2nc(N)sc2-c2ccc(C)cc2)cc(OC)c1OC | 42.8 | 0.73 | 3.9 | 3.9 | 58.7 | 280 | 12.4 | 440 | 88 |  |  |  |  |  |  |  |  | 3
COc1cccc(-c2sc(N)nc2-c2cc(OC)c(OC)c(OC)c2)c1 | 2370 | 209 | 118 | 48.4 | 728 | 476 | 239 |  |  |  |  |  |  |  |  |  |  | 
COc1cc(-c2nc(N)sc2-c2cc3ccccc3s2)cc(OC)c1OC | 16 | 2.8 | 0.9 | 0.6 | 19.6 | 47 | 19.1 | 2000 | 86 |  |  |  |  |  |  |  |  | 
COc1cc(-c2nc(N)sc2-c2ccc3ccccc3c2)cc(OC)c1OC | 3.8 | 1.6 | 2.7 | 3.3 | 22.1 | 51.2 | 23.9 | 740 | 94 |  |  |  |  |  |  |  |  | 
COc1ccc(-c2sc(N)nc2-c2cc(OC)c(OC)c(OC)c2)cc1F | 3.1 | 2 | 6.1 | 7.3 | 6 | 18.6 | 5.7 | 1200 | 81 |  |  |  |  |  |  |  |  | 
COc1cc(-c2nc(N)sc2-c2ccc(C(F)(F)F)cc2)cc(OC)c1OC | 357 | 3.2 | 5.1 | 8.5 | 7.6 | 0.4 | 221 | 4000 | 25 |  |  |  |  |  |  |  |  | 
COc1ccc(-c2sc(N)nc2-c2cc(OC)c(OC)c(OC)c2)cc1OC | 1800 | 249 | 301 | 319 | 829 | 1170 | 432 |  |  |  |  |  |  |  |  |  |  | 
CC[C@]1(O)C[C@@H]2CN(CCc3c([nH]c4ccccc34)[C@@](C(=O)OC)(c3cc4c(cc3OC)N(C)[C@H]3[C@@](O)(C(=O)OC)[C@H](OC(C)=O)[C@]5(CC)C=CCN6CC[C@]43[C@@H]65)C2)C1 [VINBLASTINE] |  |  |  |  |  |  |  |  |  |  |  |  |  | 4.1 | 230 |  | 56.1 | 
COc1cccc2c1C(=O)c1c(O)c3c(c(O)c1C2=O)C[C@@](O)(C(=O)CO)C[C@@H]3O[C@H]1C[C@H](N)[C@H](O)[C@H](C)O1 [DOXORUBICIN] |  |  |  |  |  |  |  |  |  |  |  | 120 |  |  |  | 109.6 |  | 
COc1ccc(-c2sc(N)nc2-c2cc(OC)c(OC)c(OC)c2)cc1 | 20.2 | 2.3 | 3.2 | 2.1 | 5.1 | 60.9 | 11.7 | 1100 | 79 | 11.4 | 0.6 | 3.1 | 0.8 | 7.7 | 1.2 | 0.25 | 0.1 | 
CCc1ccc(-c2sc(N)nc2-c2cc(OC)c(OC)c(OC)c2)cc1 | 238 | 1 | 1.1 | 4.1 | 49.7 | 117 | 54.1 | 1100 | 73 |  |  |  |  |  |  |  |  | 
COc1cc(-c2nc(N)sc2-c2ccccc2)cc(OC)c1OC | 9600 | 3090 | 3640 | 3830 | 8500 | > 10000 | 7920 |  |  |  |  |  |  |  |  |  |  | 
